According to ChEMBL document CHEMBL1255462, “Antiviral activity of a small-molecule inhibitor of filovirus infection” (Antimicrob Agents Chemother, 2010):
Active and inactive are the calls of the source. The calls are words filed in the database; no cut-off is given here.

Key:
Ebolavirus [1] = test: Antiviral activity against Zaire ebolavirus expressing GFP in african green monkey Vero E6 cells after 48 hrs by standard plaque assay; type: functional, cell-based
Ebolavirus [2] = test: Antiviral activity against Zaire ebolavirus expressing GFP in african green monkey Vero E6 cells at >=0.8 uM after 48 hrs by standard plaque assay; type: functional
Ebolavirus [3] = test: Antiviral activity against Sudan ebolavirus expressing GFP in african green monkey Vero E6 cells after 48 hrs by standard plaque assay; type: functional, cell-based; settings: Orthoebolavirus
[4] = Cytotoxicity against african green monkey Vero E6 cells after 72 hrs; type: cell-based; settings: chlorocebus sabaeus
Procedure, shortened: (§1)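 Confluent monolayers were treated in triplicate with serially diluted compound at 0.0018 to 320 µM for 72 h. Viability was read by CellTiter Glo luminescence, and CC50 was determined.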

[5] = Cytotoxicity against human HEK293 cells after 72 hrs; type: cell-based; procedure, shortened: as §1
[6] = Cytotoxicity against MDCK cells after 72 hrs; type: cell-based, Canis lupus familiaris; settings: dog; procedure, shortened: as §1
[7] = Cytotoxicity against human A549 cells after 72 hrs; type: cell-based; procedure, shortened: as §1
[8] = Cytotoxicity against human Hep2 cells after 72 hrs; type: cell-based, HEp-2; procedure, shortened: as §1
[9] = Cytotoxicity against human PBMC after 72 hrs; type: cell-based; settings: PBMC (peripheral blood mononuclear cells)
[10] = Antiviral activity against Lake Victoria marburgvirus - Ravn in overnight pretreated african green monkey Vero E6 cells at 25 uM after 48 hrs by standard virus yield reduction assay; type: functional; parameters: scale not given: the % may be the effect or the level left
[11] = Antiviral activity against Lake Victoria marburgvirus - Ravn in overnight pretreated african green monkey Vero E6 cells after 48 hrs by standard virus yield reduction assay; type: functional, cell-based; settings: Kenya, 1987, Vero
[12] = Antiviral activity against Lake Victoria marburgvirus - Ci67 in overnight pretreated african green monkey Vero E6 cells at 10 uM after 48 hrs by standard virus yield reduction assay; type: functional; parameters: scale not given: the % may be the effect or the level left
[13] = Antiviral activity against Lake Victoria marburgvirus - Ci67 in overnight pretreated african green monkey Vero E6 cells after 48 hrs by standard virus yield reduction assay; type: functional
Ebolavirus [14] = test: Antiviral activity against Ebola-like viruses infected in C57BL/6 mouse assessed as increase in mouse survival at 5 mg/kg, ip single injection; type: functional; settings: route intraperitoneal
Procedure, shortened: (§2)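 Compound given once i.p. in 0.9% saline at day 1 postinfection, with vehicle-treated controls. Health and mortality recorded twice daily for 14 days. Animals surviving 14 days were scored as protected, and survival curves were compared by Kaplan-Meier analysis.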

Marburgvirus [15] = test: Antiviral activity against Marburgvirus infected in BALB/C mouse assessed as protection against virus challenge at 10 mg/kg, ip measured for 14 days; type: functional, organism-based; parameters: dose 10 mg/kg; procedure, shortened: as §2
Marburgvirus [16] = test: Antiviral activity against Marburgvirus infected in BALB/C mouse assessed as protection against virus challenge at 5 mg/kg, ip administered 1 day postinfection; type: functional; settings: route intraperitoneal; procedure, shortened: as §2
Ebolavirus [17] = test: Antiviral activity against Ebola-like viruses infected in C57BL/6 mouse assessed as serum alanine aminotransferase at 10 mg/kg, ip after 24 hrs measured on 2 days postinfection; type: functional; settings: route intraperitoneal
Procedure, shortened: (§3)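 C57BL/6 mice received 10 mg/kg i.p. in saline, or vehicle, 24 h postinfection. Five mice per group were sacrificed on days 2, 4 and 6. Serum was frozen at -70°C until all samples were collected, then assayed for ALT, AST and ALP (U/liter). Values are group means compared with vehicle.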

Ebolavirus [18] = test: Antiviral activity against Ebola-like viruses infected in C57BL/6 mouse assessed as serum aspartate aminotransferase at 10 mg/kg, ip after 24 hrs measured on 2 days postinfection; type: functional; settings: route intraperitoneal; procedure, shortened: as §3
Ebolavirus [19] = test: Antiviral activity against Ebola-like viruses infected in C57BL/6 mouse assessed as serum alkaline phosphatase at 10 mg/kg, ip after 24 hrs measured on 2 days postinfection; type: functional; settings: route intraperitoneal; procedure, shortened: as §3
Ebolavirus [20] = test: Antiviral activity against Ebola-like viruses infected in C57BL/6 mouse assessed as serum alanine aminotransferase at 10 mg/kg, ip after 24 hrs measured on 4 days postinfection; type: functional; settings: route intraperitoneal; procedure, shortened: as §3
Ebolavirus [21] = test: Antiviral activity against Ebola-like viruses infected in C57BL/6 mouse assessed as serum aspartate aminotransferase at 10 mg/kg, ip after 24 hrs measured on 4 days postinfection; type: functional; settings: route intraperitoneal; procedure, shortened: as §3
Ebolavirus [22] = test: Antiviral activity against Ebola-like viruses infected in C57BL/6 mouse assessed as serum alkaline phosphatase at 10 mg/kg, ip after 24 hrs measured on 4 days postinfection; type: functional; settings: route intraperitoneal; procedure, shortened: as §3
Ebolavirus [23] = test: Antiviral activity against Ebola-like viruses infected in C57BL/6 mouse assessed as serum alanine aminotransferase at 10 mg/kg, ip after 24 hrs measured on 6 days postinfection; type: functional; settings: route intraperitoneal; procedure, shortened: as §3
Ebolavirus [24] = test: Antiviral activity against Ebola-like viruses infected in C57BL/6 mouse assessed as serum aspartate aminotransferase at 10 mg/kg, ip after 24 hrs measured on 6 days postinfection; type: functional; settings: route intraperitoneal; procedure, shortened: as §3
Ebolavirus [25] = test: Antiviral activity against Ebola-like viruses infected in C57BL/6 mouse assessed as serum alkaline phosphatase at 10 mg/kg, ip after 24 hrs measured on 6 days postinfection; type: functional; settings: route intraperitoneal; procedure, shortened: as §3
Ebolavirus [26] = test: Antiviral activity against Ebola-like viruses infected in C57BL/6 mouse kidney assessed as reduction in viral burden at 10 mg/kg, ip single dose; type: functional; settings: route intraperitoneal
Ebolavirus [27] = test: Antiviral activity against Ebola-like viruses infected in C57BL/6 mouse liver assessed as reduction in viral burden at 10 mg/kg, ip single dose; type: functional; settings: route intraperitoneal
Ebolavirus [28] = test: Antiviral activity against Ebola-like viruses infected in C57BL/6 mouse spleen assessed as reduction in viral burden at 10 mg/kg, ip single dose; type: functional; settings: route intraperitoneal
Mus musculus [29] = test: Toxicity in Ebola-like viruses infected in C57BL/6 mouse assessed as mild hepatitis with hepatocellular necrosis at 10 mg/kg, ip single dose measured after 4 days; type: organism-based; parameters: dose 10 mg/kg, route intraperitoneal; settings: in vivo, 96 h
Mus musculus [30] = test: Toxicity in Ebola-like viruses infected in C57BL/6 mouse spleen assessed as mild lymphocytolysis at 10 mg/kg, ip single dose measured after 4 days; type: organism-based; parameters: dose 10 mg/kg, route intraperitoneal; settings: in vivo, 96 h

N=C(N)c1ccc2oc(/C=C/c3nc4cc(C(=N)N)ccc4[nH]3)cc2c1
Activity (Ebolavirus [1]): Dose-dependent effect
EC50 (Ebolavirus [1]; Orthoebolavirus): 0.1 µM
EC90 (Ebolavirus [1]; Orthoebolavirus): 0.33 µM
inhibition (INH) (Ebolavirus [2]): >=0.8%
EC50 (Ebolavirus [3]): 0.42 µM
EC90 (Ebolavirus [3]): 0.96 µM
CC50 at 72 h [4]: ≥ 50 µM
CC50 at 72 h [5]: ≥ 50 µM
CC50 at 72 h [6]: ≥ 50 µM
CC50 at 72 h [7]: ≥ 50 µM
CC50 at 72 h [8]: ≥ 50 µM
CC50 at 72 h [9]: ≥ 50 µM
Activity [10]: >99.9%
EC50 [11]: 2.5 µM
Activity [12]: >90%
CC50 [13]: 2.5 µM
Activity (Ebolavirus [14]): 60%
Activity (Marburgvirus [15]): Active
Activity (Marburgvirus [16]): 40%
Activity (Ebolavirus [17]): 148 U/L
Activity (Ebolavirus [18]): 237 U/L
Activity (Ebolavirus [19]): 57 U/L
Activity (Ebolavirus [20]): 23 U/L
Activity (Ebolavirus [21]): 54 U/L
Activity (Ebolavirus [22]): 65 U/L
Activity (Ebolavirus [23]): 87 U/L
Activity (Ebolavirus [24]): 207 U/L
Activity (Ebolavirus [25]): 67 U/L
log10cfu (Ebolavirus [26]): 1
log10cfu (Ebolavirus [27]): 1
log10cfu (Ebolavirus [28]): 1
Activity (Mus musculus [29]): Toxic
Activity (Mus musculus [30]): Toxic
